The values below come from ChEMBL document CHEMBL1151895, “Discovery, synthesis, and biological evaluation of piperidinol analogs with anti-tuberculosis activity” (Bioorg Med Chem, 2009).

The nature of series [1]: Therapeutic index, CC50 for african green monkey Vero cells to MIC for Mycobacterium tuberculosis H37Rv. It is filed as cell-based.
The subject of series [2] is Mycobacterium tuberculosis. Nature of the series: Antimicrobial activity against Mycobacterium tuberculosis H37Rv after 9 to 12 days by CLSI microbroth dilution technique. The class given is functional. In outline:
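M. tuberculosis H37Rv grown in Middlebrook 7H9 with 10% OADC to OD600 0.4–0.6, frozen in aliquots of known CFU/mL. Compounds serially diluted in DMSO, added to 7H9 medium; 2×10^4 bacteria per well. Incubated at 37 °C for […]. MIC90 read visually as concentration inhibiting 90% of growth. Isoniazid control run in each experiment.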
On the technique in general: Dilution methods test growth across graded concentrations, often in twofold steps.

The nature of series [3]: Cytotoxicity against african green monkey Vero cells after 72 hrs by alamar blue assay. It is filed as cell-based. Conditions: chlorocebus sabaeus, read-out: LD50. In outline: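 Vero cells grown in phenol-free L15 medium with glutamine, penicillin-streptomycin and 10% bovine calf serum at 37°C. Compounds tested by microplate dilution for 72 h at 37°C. alamarBlue then added and plates incubated overnight at 37°C. Drug LD50 determined.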
For orientation: Resazurin is reduced to fluorescent resorufin, in cell work by metabolically active cells.

The next series deals with Mus musculus. Nature of the series: Toxicity in mouse assessed as death at 50 to 100 mg/kg. Also noted: dose 50-100 mg/kg. The class given is organism-based. The conditions noted are these: in vivo.

Converted amounts (≈) assume the structure as drawn. A value given as a limit tells only on which side of the number the result lay.

Broadly, the MIC is the smallest concentration in the dilution series that meets the test's criterion for growth inhibition. Consider `O[C@@H](COc1ccc(Cl)c(Cl)c1)CN1CCC(O)(c2ccc(Cl)c(C(F)(F)F)c2)CC1`, for which the selectivity ratio in series [1] is 5.8. Besides, in series [2], 3.1 µg/mL (≈ 6.22 µM) was the least that counted as inhibitory (MIC). Further, the CC50 at 72 h in series [3] amounted to 18 µg/mL (≈ 36.1 µM).
`N#CC1(c2ccccc2)CCN(C[C@@H](O)COc2ccc(Cl)cc2)CC1` gave a minimal inhibitory concentration (MIC) in series [2] of 25 µg/mL (≈ 67.4 µM).
For the molecule `O[C@H](COc1ccccc1)CN1CCC(O)(c2ccc(Cl)c(C(F)(F)F)c2)CC1`, the selectivity ratio in series [1] is 4.2. This molecule displayed an MIC in series [2] of 8.3 µg/mL (≈ 19.3 µM). For the same molecule, the CC50 at 72 h in series [3] is 34.9 µg/mL (≈ 81.2 µM).
In the same order, the values of `O[C@H](COc1ccc(C(F)(F)F)cc1)CN1CCC(O)(c2ccc(Cl)c(C(F)(F)F)c2)CC1` are 11, 1.7 µg/mL (≈ 3.41 µM) and 18.7 µg/mL (≈ 37.6 µM).
Consider `O[C@H](COc1ccc(Cl)cc1)CN1CCC(O)(c2ccc(Cl)c(C(F)(F)F)c2)CC1`, for which the selectivity ratio in series [1] came out at 4.7. 3.8 µg/mL (≈ 8.18 µM) was the least that counted as inhibitory in series [2] (MIC). In series [3], the CC50 at 72 h came to 17.9 µg/mL (≈ 38.6 µM).
In the same order, the values of `Cc1cccc(C)c1OC[C@H](O)CN1CCC(O)(c2ccc(Cl)c(C(F)(F)F)c2)CC1` are 3.3, 5.9 µg/mL (≈ 12.9 µM) and 19.3 µg/mL (≈ 42.1 µM).
Take `O[C@@H](COc1ccc(Cl)cc1)CN1CCC(O)(c2ccc(Cl)c(C(F)(F)F)c2)CC1`: the selectivity ratio in series [1] was determined as 13.3. The molecule also registered an MIC in series [2] of 1.4 µg/mL (≈ 3.02 µM). The CC50 at 72 h in series [3] came to 18.2 µg/mL (≈ 39.2 µM). Besides, the Activity result in the series with Mus musculus is reported as “Toxic”.
Consider `O[C@H](COc1ccc(F)cc1)CN1CCC(O)(c2ccc(Cl)c(C(F)(F)F)c2)CC1`, for which the selectivity ratio in series [1] is 6.6. Further, it took 3.9 µg/mL (≈ 8.71 µM) to inhibit growth in series [2] (MIC). Further, the CC50 at 72 h in series [3] turned out to be 25.8 µg/mL (≈ 57.6 µM).
The like results for `O[C@@H](CSc1ccccc1)CN1CCC(O)(c2ccc(Cl)c(C(F)(F)F)c2)CC1` were, in that order, 4.4, 8.3 µg/mL (≈ 18.6 µM) and 37.1 µg/mL (≈ 83.2 µM).
Molecule `O[C@@H](COc1ccc(Cl)cc1)CN1CC=C(c2ccc(Cl)cc2)CC1` came in with an MIC in series [2] of over 200 µg/mL.
On to `O[C@H](COc1ccc(Cl)c(Cl)c1)CN1CCC(O)(c2ccc(Cl)c(C(F)(F)F)c2)CC1`, for which, in series [1], the selectivity ratio was 2.6. Moreover, the MIC in series [2] turned out to be 7.3 µg/mL (≈ 14.6 µM). Also, the CC50 at 72 h in series [3] amounted to 18.7 µg/mL (≈ 37.5 µM).
In the same order, the values of `O[C@H](COc1ccc(OC(F)(F)F)cc1)CN1CCC(O)(c2ccc(Cl)c(C(F)(F)F)c2)CC1` are 2.4, 7.3 µg/mL (≈ 14.2 µM) and 17.6 µg/mL (≈ 34.3 µM).
In the same order, the values of `O[C@@H](COc1ccc(F)cc1)CN1CCC(O)(c2ccc(Cl)c(C(F)(F)F)c2)CC1` are 2, 10.4 µg/mL (≈ 23.2 µM) and 20.8 µg/mL (≈ 46.4 µM).
`O[C@@H](COc1ccc(Cl)cc1)CN1CCC(O)(c2ccccc2)CC1` yielded an MIC in series [2] of 100 µg/mL (≈ 276 µM).
The same measure, in the same setting: then `O[C@@H](COc1ccc(Cl)cc1)CN1CCC(O)(c2ccc(Cl)cc2)CC1`, with 25 µg/mL (≈ 63.1 µM).
With `O[C@@H](COc1ccc(OC(F)(F)F)cc1)CN1CCC(O)(c2ccc(Cl)c(C(F)(F)F)c2)CC1`, in series [1], the selectivity ratio came out at 4.9. For the same molecule, the MIC in series [2] was 3.6 µg/mL (≈ 7.01 µM). Besides, the CC50 at 72 h in series [3] is 17.7 µg/mL (≈ 34.4 µM).
Consider `O[C@@H](COc1ccccc1)CN1CCC(O)(c2ccc(Cl)c(C(F)(F)F)c2)CC1`, for which the selectivity ratio in series [1] is 1.5. The molecule further returned a minimum inhibitory concentration (MIC) in series [2] of 18.8 µg/mL (≈ 43.7 µM). Further, in series [3], the CC50 at 72 h was determined as 27.7 µg/mL (≈ 64.4 µM).
With `OC(COc1ccc(Cl)cc1)CN1CCC(O)(c2ccc(Cl)c(C(F)(F)F)c2)CC1` (racemic), in series [1], the selectivity ratio turned out to be 11.9. For the same molecule, the MIC in series [2] stood at 1.5 µg/mL (≈ 3.23 µM). Besides, the CC50 at 72 h in series [3] was 17.9 µg/mL (≈ 38.6 µM).
As for `O[C@@H](COc1ccc(C(F)(F)F)cc1)CN1CCC(O)(c2ccc(Cl)c(C(F)(F)F)c2)CC1`, the selectivity ratio in series [1] turned out to be 3.5. Further, the MIC in series [2] came to 5.2 µg/mL (≈ 10.4 µM). The CC50 at 72 h in series [3] was 18.3 µg/mL (≈ 36.8 µM).
Regarding `OC(COc1ccccc1)CN1CCC(O)(c2ccc(Cl)c(C(F)(F)F)c2)CC1` (racemic), in series [1], the selectivity ratio was 1.9. Further, 10.4 µg/mL (≈ 24.2 µM) was the least that counted as inhibitory in series [2] (MIC). Also, in series [3], the CC50 at 72 h came out at 19.5 µg/mL (≈ 45.4 µM).
`O[C@@H](COc1ccc(Cl)cc1)CN1CCC(O)(c2cccc(C(F)(F)F)c2)CC1` showed an MIC in series [2] of 25 µg/mL (≈ 58.2 µM).
As for `O[C@H](CSc1ccccc1)CN1CCC(O)(c2ccc(Cl)c(C(F)(F)F)c2)CC1`, the selectivity ratio in series [1] amounted to 6.8. In addition, it took 5.2 µg/mL (≈ 11.7 µM) to inhibit growth in series [2] (MIC). The CC50 at 72 h in series [3] was found to be 35.7 µg/mL (≈ 80.1 µM).
In the same order, the values of `Cc1cccc(C)c1OC[C@@H](O)CN1CCC(O)(c2ccc(Cl)c(C(F)(F)F)c2)CC1` are 4.1, 4.7 µg/mL (≈ 10.3 µM) and 19 µg/mL (≈ 41.5 µM).
